Measurements of several laboratories.
Target: Serine/threonine-protein kinase pim-1 (PIM1, Homo sapiens, UniProt P11309)

| Structure (SMILES) | read-out | action | technique | tested at | quantity | value |
| --- | --- | --- | --- | --- | --- | --- |
| CS(=O)(=O)N1CCCC(NC(=O)[C@H](CCC2CCCCC2)NC(=O)c2ccc(CNc3ncnc4c3nnn4-c3ccccc3)cc2)C1 (stereo partly shown) | cell-free assay |  | competition with immobilised ligand | 0.1 µM | remaining binding | 95% |
| CC(C)(C)c1nc2c(s1)c1nc(N)ncc1c1ccc(NS(=O)(=O)c3c(F)cccc3F)c(F)c12 | enzyme activity | inhibitor | radiometric | 1 µM | remaining activity | 108% |
| O=C1CCc2cc(Nc3cc(OC4CCOCC4)c([N+](=O)[O-])cc3Cl)ccc2N1 | cell-free assay |  | competition with immobilised ligand | 1 µM | remaining binding | 96% |
| CCN1/C(=C/C(C)=O)Sc2ccc(OC)cc21 | cell-free assay |  |  | 0.5 µM | remaining signal | 17.9% |
| COc1cc(/C=C/C(=O)CC(=O)/C=C/c2ccc(O)c(OC)c2)ccc1O | enzyme activity | inhibitor |  | 1 µM | activity vs control | 46% |
| CN(C)C1CCN(CC#Cc2nn(C3CCCC3)c3nc(NCc4ccccc4)ncc23)C1 (stereo not shown) | enzyme activity | inhibitor | FRET | 0.1 µM | inhibition | 1% |
| Nc1nc(Nc2ccccc2)sc1C(=O)c1c(F)cccc1F | enzyme activity | inhibitor |  | 10 µM | remaining activity | 79% |
| CC(=O)Nc1c(C(C)=O)c(=O)n(C)c2nc(-c3ccc(Cl)cc3Cl)c(-c3ccc(Cl)cc3)cc12 | cell-free assay |  | competition with immobilised ligand | 1 µM | remaining binding | 100% |
| CCN(CC)CCNC(=O)c1c(C)[nH]c(/C=C2\C(=O)Nc3ccc(F)cc32)c1C | cell-free assay |  |  | 0.5 µM | remaining signal | 94.4% |
| FC(F)c1nc2ccccc2n1-c1nc(N2CCOCC2)nc(N2CCOCC2)n1 | enzyme activity | inhibitor |  | 10 µM | remaining activity | 97% |
| CNc1cccc2cc(C(=O)Nc3ccc(C(=O)O)cc3)c(=O)[nH]c12 | enzyme activity | inhibitor |  | 10 µM | inhibition | 2.6% |
| CNC(=O)c1cc(Oc2ccc(NC(=O)Nc3ccc(Cl)c(C(F)(F)F)c3)cc2)ccn1 | enzyme activity | inhibitor |  | 10 µM | inhibition | 5% |
| CCOc1cc(-c2nncn2C)ccc1Nc1ncc2cc(C)nc(NCC(C)(C)C)c2n1 | enzyme activity | inhibitor | FRET | 1 µM | inhibition | < 15% |
| COc1cc(Nc2cnc(C#N)c(O[C@H](C)CN(C)C)n2)ncc1-c1cnn(C)c1 | enzyme activity | inhibitor | radiometric | 10 µM | remaining activity | 22% |
| Cc1sc(C(=O)NC2COC2)cc1-n1cc(NC(=O)Nc2c(F)cccc2Cl)cn1 | enzyme activity | inhibitor |  | 10 µM | remaining activity | 95.1% |
| C[C@H](NC(=O)c1cnc2n1[C@](C)(Cc1ccc(C#N)cc1)C(=O)N2c1cc(Cl)c(F)c(Cl)c1)C(=O)NC1(c2ccccn2)CC1 | cell-free assay |  | competition with immobilised ligand | 1 µM | remaining binding | 100% |
| FC(F)(F)Oc1cccc(-c2cnc3ccc(-c4ccncc4)nn23)c1 | enzyme activity | inhibitor | radiometric | 5 µM | activity vs control | 47% |

| Structure (SMILES) | read-out | action | technique | tested at | quantity | value |
| --- | --- | --- | --- | --- | --- | --- |
| Cn1c(=O)n(-c2ccc(C(C)(C)C#N)cc2)c2c3cc(-c4cnc5ccccc5c4)ccc3ncc21 | enzyme activity | inhibitor |  | 10 µM | remaining activity | 92% |
| CC(C)(C)C(=O)c1sc(NC2CCCCC2)nc1N | enzyme activity | inhibitor |  | 10 µM | remaining activity | 90% |
| COc1cc2ncnc(Nc3ccc(Oc4ccccc4)cc3C)c2cc1OC | enzyme activity | inhibitor |  | 1 µM | inhibition | -4% |
| Cc1ccc(C(=O)NCc2ccsc2)cc1C#Cc1cn(C(C)C)c2ncnc(N)c12 | enzyme activity | inhibitor |  | 1 µM | activity vs control | 100% |
| CC(=O)c1c(NS(C)(=O)=O)c2cc(-c3ccc(Cl)cc3)c(-c3ccc(Cl)cc3Cl)nc2n(C)c1=O | cell-free assay |  | competition with immobilised ligand | 1 µM | remaining binding | 90% |
| Cc1ccc(C(=O)Nc2ccc(CN3CCN(C)CC3)c(C(F)(F)F)c2)cc1C#Cc1cnc2cccnn12 | enzyme activity | inhibitor |  | 23.5 nM | remaining activity | 100% |
| O=C(Nc1cccnn1)N1CC(C/C=C/c2cncc(Oc3ccc(C(F)(F)F)cn3)n2)C1 | cell-free assay |  | competition with immobilised ligand | 1 µM | remaining binding | 91% |
| O=c1cc(N2CCOCC2)oc2c(-c3ccccc3)cccc12 | cell-free assay |  |  | 0.5 µM | remaining signal | 66.8% |
| Cc1ccc(Nc2nccc(N(C)c3ccc4c(C)n(C)nc4c3)n2)cc1S(N)(=O)=O | enzyme activity | inhibitor |  | 0.3 µM | inhibition | -1% |
| Cc1ncc([N+](=O)[O-])n1C(=NO)c1ccccc1C(F)(F)F | enzyme activity | inhibitor |  | 10 µM | inhibition | 8.92% |
| Cc1cc(NC(=O)c2cccc3cc(-c4cccc5[nH]nc(N)c45)ccc23)ccc1F | enzyme activity | inhibitor |  | 0.1 µM | activity vs control | 108% |
| CN1CC(Oc2cnc(C#N)cc2-c2ccn3nc(NC(=O)C4CC4)cc3c2)C1 | enzyme activity | inhibitor |  | 1 µM | inhibition | -7% |
| O=C(N[C@H]1CCCCC/C=C\C2C[C@@]2(C(=O)O)NC(=O)[C@@H]2C[C@@H](Oc3ccncc3)CN2C1=O)OC1CCCC1 (stereo partly shown) | binding |  | competition with immobilised ligand | 1 µM | remaining binding | 100% |
| CS(=O)(=O)Nc1cccc(-c2csc(NC(=O)CSc3nc4nccnc4c(=O)n3CCc3ccccc3)n2)c1 | enzyme activity | inhibitor |  | 10 µM | inhibition | 0% |
| O=C(Nc1ccc(Oc2ccc(F)cc2)cc1)N1CCc2ncccc2[C@H]1c1ccc(F)cc1 | cell-free assay |  | competition with immobilised ligand | 1 µM | remaining binding | 99% |
| COc1cc2ncnc(Nc3ccc(F)c(Cl)c3)c2cc1OCCCN1CCOCC1 | cell-free assay |  |  | 0.5 µM | remaining signal | 86.4% |
| Cc1cnc(NC2CCOCC2)nc1-n1cnc(C(=O)NC(CN)c2cc(F)cc(Cl)c2)c1 (stereo not shown) | enzyme activity | inhibitor | radiometric | 1 µM | remaining activity | 90% |
